Series [1] has as its system HT-29. Description: Antitumor activity against human HT29 cells implanted in CD1 mouse assessed as clonogenic survival at 1000 umol/kg, ip after 18 hrs relative to control. It counts as functional. The essentials:
(§1)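 HT29 xenografts in CD-1 homozygous nude mice; single i.p. dose of drug alone, formulated as the HCl salt in 0.9% saline, 5% DMSO/saline or lactate buffer (pH 4.0). Tumors excised 18 h later, dissociated to single-cell suspensions and plated. Clonogens/g of tumor counted; surviving fraction = treated/control clonogens/g.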

The subject of the next series is Mus musculus. Description: Toxicity in ip dosed CD1 mouse. The class given is organism-based. The settings on record: in vivo. The method in brief:
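MTD in CD-1 homozygous nude mice after single i.p. doses (HCl salts in saline, 5% DMSO/saline or lactate buffer pH 4.0), escalated in 1.33-fold increments. MTD taken as the highest dose causing no death, no body weight loss >15% and no other severe morbidity in any of 6 mice.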

The test system of series [2] is HT-29. Description: Ratio of IC50 for HT29 cells under oxic conditions to hypoxic conditions after 4 hrs. It counts as functional, Homo sapiens.
Series [3] concerns HT-29. Description: Cytotoxicity against human HT29 cells under hypoxic conditions after 4 hrs. The class given is functional, cell-based. The settings on record: HT-29, 4 h.
A short description of series [4]: Solubility in culture medium in presence of 5% fetal calf serum. The class given is physicochemical. The settings on record: culture medium with 5% fetal calf serum.
Series [5] deals with HT-29. As to the kind of experiment: Antitumor activity against human HT29 cells implanted in CD1 mouse at 1000 umol/kg, ip administered 5 mins after irradiation by excision assay relative to radiation alone. The class given is functional. The method in brief: (§2)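 Hypoxic-cell excision assay in HT29 xenografts in CD-1 homozygous nude mice. Mice received 20 Gy γ radiation to sterilize oxic tumor cells, then a single i.p. drug dose (HCl salt in saline, 5% DMSO/saline or pH 4.0 lactate buffer) 5 min later. Tumors excised at 18 h and plated for clonogens/g. Log cell kill = log(clonogens/g, radiation only) − log(clonogens/g, radiation plus drug).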

A short description of series [6]: Half life in CD1 mouse at 1000 umol/kg, ip. The class given is ADME, organism-based. The settings on record: in vivo. The method in brief:
(§3)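 Single i.p. dose to CD-1 homozygous nude mice, drug as HCl salt in 0.9% saline, 5% DMSO/saline or lactate buffer (pH 4.0). Plasma total drug measured by HPLC at 75 or 100% of MTD (MTD from 1.33-fold dose steps, 6 mice). Noncompartmental analysis gave AUC, Cmax and t1/2.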

For series [7], the system named is HT-29. As to the kind of experiment: Effect on human HT29 cells under hypoxic conditions assessed as drug level causing 10% clonogenic survival. The class given is functional. The method in brief: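 HT29 suspensions (1 or 2 × 10^6 cells/mL) in serum-free medium were stirred under 5% CO2/95% N2 for 90 min. Drug was added from deoxygenated DMSO stock at a level giving about 10% survival at 1 h, and samples were taken up to 3 h. Clonogenic survival (14 days, methylene blue) was fitted with the HPLC concentration–time data, and the 10% survival exposure was interpolated.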

The nature of series [8]: AUC in CD1 mouse at 1000 umol/kg, ip. The settings on record: plasma. The class given is ADME, organism-based. The method in brief: as §3
Series [9] concerns SiHa. As to the kind of experiment: Ratio of IC50 for SiHa cells under oxic conditions to hypoxic conditions after 4 hrs. It counts as functional, Homo sapiens.
For series [10], the system named is SiHa. As to the kind of experiment: Cytotoxicity against human SiHa cells under hypoxic conditions after 4 hrs. It counts as functional, cell-based.
A short description of series [11]: AUC in CD1 mouse at 237 umol/kg, ip. The class given is ADME, organism-based. The settings on record: plasma. The essentials: as §3
Series [12] deals with HT-29. As to the kind of experiment: Diffusion coefficient, D in HT29 multicellular layers. The class given is ADME, cell-based. The settings on record: human. The method in brief:
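HT29 multicellular layers were grown 3 days on collagen-coated Teflon membranes, equilibrated 60 min under 95% O2/5% CO2 at 37 °C, then placed in a diffusion chamber. Donor and receiver were sampled up to 5 h and assayed by HPLC. D came from fitting both profiles to a Fickian model with membrane and MCL in series, corrected by support-only Ds.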

Series [13] is described as follows: Cmax in CD1 mouse at 237 umol/kg, ip. It counts as ADME, organism-based. Also on record: dose 237 umol/kg, route intraperitoneal. The settings on record: in vivo. The essentials:
as §3

A short description of series [14]: Half life in CD1 mouse at 237 umol/kg, ip. The class given is ADME, organism-based. The settings on record: in vivo. The method in brief:
as §3

The subject of series [15] is HT-29. Description: Antitumor activity against human HT29 cells implanted in CD1 mouse at 562 umol/kg, ip administered 5 mins after irradiation by excision assay relative to radiation alone. The class given is functional. The method in brief:
as §2

The test system of series [16] is HT-29. Description: Antitumor activity against human HT29 cells implanted in CD1 mouse assessed as clonogenic survival at 562 umol/kg, ip after 18 hrs relative to control. The class given is functional. The essentials:
as §1

Series [17] is described as follows: AUC in CD1 mouse at 562 umol/kg, ip. The class given is ADME, organism-based. The settings on record: plasma. The method in brief: as §3
Series [18] can be described thus: Half life in CD1 mouse at 562 umol/kg, ip. The class given is ADME, organism-based. The settings on record: in vivo. The essentials: as §3
Series [19] is described as follows: Cmax in CD1 mouse at 316 umol/kg, ip. It counts as ADME, organism-based. Also on record: dose 316 umol/kg, route intraperitoneal. The settings on record: in vivo. The essentials:
as §3

Series [20] in a line: AUC in CD1 mouse at 316 umol/kg, ip. The settings on record: plasma. It counts as ADME, organism-based. The essentials:
as §3

The nature of series [21]: Half life in CD1 mouse at 316 umol/kg, ip. The class given is ADME, organism-based. The settings on record: in vivo. The method in brief:
as §3

Series [22] is described as follows: Cmax in CD1 mouse at 1000 umol/kg, ip. The class given is ADME, organism-based. Further details: dose 1000 umol/kg, route intraperitoneal. The settings on record: in vivo. The essentials: as §3
Series [23] is described as follows: Cmax in CD1 mouse at 750 umol/kg, ip. It counts as ADME, organism-based. Also on record: dose 750 umol/kg, route intraperitoneal. The settings on record: in vivo. The method in brief:
as §3

The nature of series [24]: Half life in CD1 mouse at 750 umol/kg, ip. The settings on record: in vivo. It counts as ADME, organism-based. The essentials: as §3
Series [25] is described as follows: AUC in CD1 mouse at 750 umol/kg, ip. It counts as ADME, organism-based. The settings on record: plasma. The method in brief: as §3

In general, IC50 refers to the concentration needed to halve the response being measured. Broadly, the solubility is how much of the substance goes into solution per volume. One may read the half-life as the time in which the quantity being followed falls by half. As a reminder, the AUC is concentration integrated over time. A high value points to high exposure. Broadly, the Cmax is the maximum level reached in the sampled fluid or tissue.

Molecules are shown by their SMILES.

For the molecule `CN(C)CCNc1n[n+]([O-])c2ccc(OCC3CC3)cc2[n+]1[O-]`, the LCK is -0.14 with HT-29 [1] and -0.06 in the series with HT-29 [5]. The molecule further returned an MTD in the series on Mus musculus of 750 µM/g. Besides, the Ratio IC50 with HT-29 [2] amounted to 35; with SiHa [9], 101. Moreover, the IC50 turned out to be 3.8 µM in the series with HT-29 [3] and 2.1 µM in the series on SiHa [10]. Besides, the solubility in series [4] was found to be 43 mM. Further, in series [6], the half-life came to 33.9 min. Also, the Activity with HT-29 [7] was 45.1 µM·h. In addition, in [8], the AUC was 51.3 µM·h.
In the series on Mus musculus, `Cc1ccc2c(c1)[n+]([O-])c(NCCN1CCCCC1)n[n+]2[O-]` came in with an MTD of 237 µmol/kg. Besides, the AUC in series [11] was 13.8 µM·h. Further, the D in the series with HT-29 [12] came to 7.49e-07 cm²/s. The “Ratio IC50” value worked out at 58 in the series with HT-29 [2] and 75 in the series on SiHa [9]. Further, the values for the IC50 in the series with HT-29 [3] and in the series on SiHa [10] were 4 µM and 2.2 µM, respectively. In series [4], the solubility came out at 45 mM. In series [13], this molecule came in with a Cmax of 14.9 µM. In series [14], this molecule returned a half-life of 16.6 min. Besides, in the series on HT-29 [7], the Activity is 9.4 µM·h.
For the molecule `COCCOc1ccc2c(c1)[n+]([O-])c(NCCN(C)C)n[n+]2[O-]`, the LCK in the series on HT-29 [15] was 0.3; with HT-29 [16] it was -0.08. Moreover, the MTD in the series on Mus musculus is 1330 µM/g. Besides, the AUC in [17] is 257 µM·h. Besides, the Ratio IC50 with HT-29 [2] is 117; with SiHa [9], 401. Also, the IC50 in the series on HT-29 [3] worked out at 5 µM; in the series on SiHa [10], 1.6 µM. Besides, the solubility in series [4] was more than 51 mM. Further, the half-life in series [18] was determined as 44.9 min. Further, the Activity with HT-29 [7] turned out to be 51.8 µM·h.
Consider `COc1ccc2c(c1)[n+]([O-])c(NCCN1CCCCC1)n[n+]2[O-]`, for which the MTD in the series with Mus musculus was determined as 421 µmol/kg. For the same molecule, in [19], the Cmax worked out at 26.7 µM. Also, the “Ratio IC50” value was found to be 24 in the series on HT-29 [2] and 65 with SiHa [9]. The molecule further gave an AUC in series [20] of 20.2 µM·h. Also, the values for the IC50 in the series with HT-29 [3] and with SiHa [10] were 10.8 µM and 3 µM, respectively. Besides, the solubility in series [4] was 45 mM. In addition, the Activity in the series on HT-29 [7] was 38.9 µM·h. Moreover, the half-life in [21] was determined as 24.6 min.
Take `COc1ccc2c(c1)[n+]([O-])c(NCCN(C)C)n[n+]2[O-]`: the LCK in the series on HT-29 [1] was 0.15; in the series with HT-29 [5] it was 1.84. The molecule further yielded an MTD in the series with Mus musculus of 1000 µmol/kg. The same molecule came in with a D in the series on HT-29 [12] of 2.32e-07 cm²/s. Also, the entries for the “Ratio IC50” value in the series on HT-29 [2] and with SiHa [9] were 89 and 232, respectively. Besides, the IC50 amounted to 7.7 µM with HT-29 [3] and 2.9 µM in the series on SiHa [10]. Moreover, in series [4], the solubility was 46 mM. This molecule also showed a half-life in series [6] of 51.5 min. The highest level in [22] (Cmax) was 157 µM. The Activity in the series on HT-29 [7] was 26.1 µM·h. For the same molecule, the AUC in [8] is 240 µM·h.
For the molecule `Cc1ccc2c(c1)[n+]([O-])c(NCCN1CCOCC1)n[n+]2[O-]`, in series [23], the peak level (Cmax) was 132 µM. In the series with Mus musculus, the MTD was 1000 µmol/kg. Besides, the D in the series on HT-29 [12] was 4.52e-07 cm²/s. For the same molecule, the “Ratio IC50” value in the series with HT-29 [2] was determined as 55; in the series with SiHa [9] it was 86. The half-life in series [24] worked out at 15.4 min. The figures for the half-inhibitory concentration (IC50) in the series on HT-29 [3] and with SiHa [10] were 21.8 µM and 8.3 µM, respectively. Also, the solubility in series [4] was more than 46 mM. The molecule further had an area under the curve (AUC) in series [25] of 86.8 µM·h. In addition, the Activity with HT-29 [7] was determined as 134 µM·h.
`CCc1ccc2c(c1)[n+]([O-])c(NCCN(C)C)n[n+]2[O-]` had an MTD with Mus musculus of 421 µmol/kg. Also, in [19], the highest level (Cmax) was 21.6 µM. Besides, the “Ratio IC50” value in the series on HT-29 [2] is given as 116; in the series with SiHa [9], 186. In series [20], this molecule showed an AUC of 13.2 µM·h. Besides, the values for the IC50 with HT-29 [3] and in the series on SiHa [10] were 1.3 µM and 0.5 µM, respectively. Further, the solubility in series [4] was more than 49 mM. In the series on HT-29 [7], the Activity came out at 6.2 µM·h. The molecule also yielded a half-life in series [21] of 12.7 min.
